Data reported in ChEMBL document CHEMBL1127741, “4-[(Alkylamino)methyl]furo[3,2-c]pyridines: a new series of selective kappa-receptor agonists” (J Med Chem, 1994).

These compounds were tested on Mus musculus (assay: Antinociceptive activity was measured using the mouse acetylcholine-induced abdominal constriction test following subcutaneous administration of the compound). Conditions: Abdomen, sc.
Format: functional
Method in brief: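 Male/female not stated; mice dosed subcutaneously, then challenged with acetylcholine to provoke abdominal constrictions. Inhibition of constrictions scored, and an ED50 (mg/kg, sc) derived for each compound.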
In the case of `O=C(Cc1ccc(Cl)c(Cl)c1)N1CCc2c(O)cccc2C1CN1CCCC1` (stereo unspecified), the ED50 is reported as 3 µg/kg. With `Cc1cc2c(o1)CCN(C(=O)Cc1ccc(Cl)c(Cl)c1)C2CN1CCC(O)C1` (stereo unspecified) the ED50 was 12 µg/kg. With `O=C1CCN(CC2c3ccoc3CCN2C(=O)Cc2ccc(Cl)c(Cl)c2)C1` (stereo unspecified) the ED50 was 19 µg/kg. For `O=C(Cc1ccc(Cl)c(Cl)c1)N1CCc2occc2C1CN1CC[C@H](O)C1` (single isomer, unassigned), the ED50 was 1 µg/kg. `O=C(Cc1ccc(Cl)c(Cl)c1)N1CCc2occc2C1CN1CCCC1` (stereo unspecified) gave an ED50 of 30 µg/kg. `O=C(Cc1ccc(Cl)c(Cl)c1)N1CCc2c(O)cccc2C1CN1CCC(O)C1` (stereo unspecified) was tested, and the ED50 was 84 µg/kg. Work on `O=C(Cc1ccc(Cl)c(Cl)c1)N1CCc2occc2C1CN1CCC(O)C1` (stereo unspecified) yielded an ED50 of 2 µg/kg. Compound `O=C(Cc1ccc(Cl)c(Cl)c1)N1CCc2occc2[C@@H]1CN1CC[C@H](O)C1` has an ED50 of 1.5 µg/kg. `O=C(Cc1ccc(Cl)c(Cl)c1)N1CCc2occc2[C@H]1CN1CC[C@@H](O)C1` gave an ED50 of 30 µg/kg. `O=C(Cc1ccc(Cl)c(Cl)c1)N1CCc2occc2C1CN1CC=CCC1` (stereo unspecified) was tested, and the ED50 was 4 µg/kg. In the case of `O=C(Cc1ccc(Cl)c(Cl)c1)N1CCC2(CC1CN1CCCC1)OCCO2` (stereo unspecified), the ED50 is reported as 1 µg/kg.
